In ChEMBL document CHEMBL5512684 (J Med Chem, 2024):
Peptide text beside a SMILES is read from it.

Key:
[1] = organism: Homo sapiens; assay: (§1) Selectivity index, ratio of IC50 for antagonist activity at human alpha9alpha10 nAChR expressed in Xenopus laevis oocytes assessed as inhibition of Ach-induced response to IC50 for antagonist activity at human alpha3beta2 nAChR expressed in Xenopus laevis oocytes assessed as inhibition of Ach-induced response; format: cell-based
[2] = target: T1, Neuronal acetylcholine receptor; alpha9/alpha10 (Homo sapiens) (UniProt Q9UGM1+Q9GZZ6); assay: (§2) Antagonist activity at human alpha9alpha10 nAChR expressed in Xenopus laevis oocytes assessed as inhibition of Ach-induced response by measuring residual activity at 10 uM at -70 mV holding potential measured after 5 mins by two electrode voltage-clamp electrophysiology method relative to control; format: cell-based; settings: Oocyte
Outline: (§3)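 Single-point test at 10 μM peptide, applied for 5 min in a static bath to oocytes under TEVC at −70 mV. ACh 100 μM (α7, α9, α9α10) or 3 mM (α10), pulsed every 60 s. The ACh response was normalized to the response after a 5-min bath application of control saline.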

[3] = target: Neuronal acetylcholine receptor; alpha3/beta2 (Homo sapiens, UniProt P17787+P32297); assay: Antagonist activity at human alpha3beta2 nAChR expressed in Xenopus laevis oocytes assessed as inhibition of Ach-induced response at -70 mV holding potential measured after 5 mins by two electrode voltage-clamp electrophysiology method; format: cell-based, Oocyte
Outline: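 Oocytes expressing human α3β2 nAChRs were clamped at −70 mV by TEVC 1–4 days after cRNA injection and gravity-perfused with HEPES-buffered saline, pH 7.4. ACh was pulsed every 60 s until responses were stable. Peptide was perfused up to 1 μM, or given as a 5-min static bath above 1 μM. Responses were normalized to control ACh responses.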

[4] = target: T2, Neuronal acetylcholine receptor subunit alpha-10 (Homo sapiens, UniProt Q9GZZ6); assay: Antagonist activity at human alpha10 nAChR expressed in Xenopus laevis oocytes assessed as inhibition of Ach-induced response by measuring residual activity at 10 uM at -70 mV holding potential measured after 5 mins by two electrode voltage-clamp electrophysiology method relative to control; format: cell-based; settings: Oocyte; outline: as §3
[5] = target: T3, Neuronal acetylcholine receptor subunit alpha-7 (Homo sapiens, UniProt P36544); assay: (§4) Antagonist activity at human alpha7 nAChR expressed in Xenopus laevis oocytes assessed as inhibition of Ach-induced response by measuring residual activity at 10 uM at -70 mV holding potential measured after 5 mins by two electrode voltage-clamp electrophysiology method relative to control; format: cell-based; settings: Oocyte; outline: as §3
[6] = organism: Homo sapiens; assay: as §1, with “alpha10” for “alpha9alpha10”; format: cell-based
[7] = target: T4, Neuronal acetylcholine receptor subunit alpha-9 (Homo sapiens, UniProt Q9UGM1); assay: Antagonist activity at human alpha9 nAChR expressed in Xenopus laevis oocytes assessed as inhibition of Ach-induced response at -70 mV holding potential measured after 5 mins by two electrode voltage-clamp electrophysiology method; format: cell-based, Oocyte
Outline: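 Human α9 or α9α10 cRNA in stage IV–V oocytes kept at 16 °C; α9-only oocytes incubated with 5 mM choline. TEVC at −70 mV, 1–4 days post-injection. 1 s pulses of 100 μM ACh every 60 s until responses were stable. Peptide perfused (≤1 μM) and responses normalized to the mean of three control responses. Above 1 μM, 5-min static bath normalized to a 5-min control-saline bath.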

[8] = organism: Homo sapiens; assay: as §1, with “alpha7” for “alpha9alpha10”; format: cell-based
[9] = target: T4, Neuronal acetylcholine receptor subunit alpha-9; assay: Antagonist activity at human alpha9 nAChR expressed in Xenopus laevis oocytes assessed as inhibition of Ach-induced response by measuring residual activity at 10 uM at -70 mV holding potential measured after 5 mins by two electrode voltage-clamp electrophysiology method relative to control; format: cell-based; settings: Oocyte; outline: as §3
[10] = target: T3, Neuronal acetylcholine receptor subunit alpha-7; assay: Antagonist activity at human alpha7 nAChR expressed in Xenopus laevis oocytes assessed as inhibition of Ach-induced response at -70 mV holding potential measured after 5 mins by two electrode voltage-clamp electrophysiology method; format: cell-based, Oocyte
Outline: (§5)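 TEVC at −70 mV after 1–4 days, perfusion ~3 mL/min, saline pH 7.4 with BSA. ACh 3 mM for α10, 100 μM for α7. α7 pulses 500 ms, α10 1 s, every 60 s. Peptide perfused up to 1 μM, static 5-min bath above.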

[11] = organism: Homo sapiens; assay: as §1, with “alpha9” for “alpha9alpha10”; format: cell-based
[12] = target: T2, Neuronal acetylcholine receptor subunit alpha-10; assay: Antagonist activity at human alpha10 nAChR expressed in Xenopus laevis oocytes assessed as inhibition of Ach-induced response at -70 mV holding potential measured after 5 mins by two electrode voltage-clamp electrophysiology method; format: cell-based, Oocyte; outline: as §5
[13] = target: Neuronal acetylcholine receptor; alpha9/alpha10 (Homo sapiens, UniProt Q9GZZ6+Q9UGM1); assay: Antagonist activity at human alpha9alpha10 nAChR expressed in Xenopus laevis oocytes assessed as inhibition of Ach-induced response at -70 mV holding potential measured after 5 mins by two electrode voltage-clamp electrophysiology method; format: cell-based, Oocyte
[14] = target: T3, Neuronal acetylcholine receptor subunit alpha-7; assay: as §4, with “assessed as” for “by measuring”, “potential preincubated for 5 mins followed by peptide washout and” for “potential”, “15” for “5”, “(reference value: 30 +/- 9%)” for “relative to control”; format: cell-based; settings: Oocyte
Outline: (§6)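 Recovery of ACh-evoked responses was then followed during peptide washout for 15 min. Values are given as percent of control responses.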

[15] = target: T1, Neuronal acetylcholine receptor; alpha9/alpha10 (Homo sapiens); assay: as §2, with “assessed as” for “by measuring”, “potential preincubated for 5 mins followed by peptide washout and” for “potential”, “15” for “5”, “(reference value: 3 +/- 2%)” for “relative to control”; format: cell-based; settings: Oocyte; outline: as §6
[16] = target: T1, Neuronal acetylcholine receptor; alpha9/alpha10 (Homo sapiens); assay: as §2, with “assessed as” for “by measuring”, “potential preincubated for 5 mins followed by peptide washout and” for “potential”, “15” for “5”, “(reference value: 0.5%)” for “relative to control”; format: cell-based; settings: Oocyte, filed as antagonist; outline: as §6
[17] = target: T3, Neuronal acetylcholine receptor subunit alpha-7; assay: as §4, with “assessed as” for “by measuring”, “potential preincubated for 5 mins followed by peptide washout and” for “potential”, “15” for “5”, “(reference value: 0.5 +/- 0.2%)” for “relative to control”; format: cell-based; settings: Oocyte; outline: as §6

T3 sequence (P36544 whole entry): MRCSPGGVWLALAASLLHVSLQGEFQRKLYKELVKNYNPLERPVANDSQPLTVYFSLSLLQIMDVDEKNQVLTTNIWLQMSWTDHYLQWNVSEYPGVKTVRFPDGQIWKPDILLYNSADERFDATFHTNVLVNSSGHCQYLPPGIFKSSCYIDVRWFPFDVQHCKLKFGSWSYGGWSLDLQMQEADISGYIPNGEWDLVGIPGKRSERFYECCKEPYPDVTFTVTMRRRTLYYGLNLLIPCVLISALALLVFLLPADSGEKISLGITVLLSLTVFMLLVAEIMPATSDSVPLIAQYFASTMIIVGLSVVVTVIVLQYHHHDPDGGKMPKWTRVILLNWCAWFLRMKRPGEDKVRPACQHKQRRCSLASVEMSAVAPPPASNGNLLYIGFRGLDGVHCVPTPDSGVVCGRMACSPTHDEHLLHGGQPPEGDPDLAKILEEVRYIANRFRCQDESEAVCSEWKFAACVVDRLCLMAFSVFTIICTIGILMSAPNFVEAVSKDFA
Sequence of Neuronal acetylcholine receptor; alpha9/alpha10 (Q9UGM1 whole entry): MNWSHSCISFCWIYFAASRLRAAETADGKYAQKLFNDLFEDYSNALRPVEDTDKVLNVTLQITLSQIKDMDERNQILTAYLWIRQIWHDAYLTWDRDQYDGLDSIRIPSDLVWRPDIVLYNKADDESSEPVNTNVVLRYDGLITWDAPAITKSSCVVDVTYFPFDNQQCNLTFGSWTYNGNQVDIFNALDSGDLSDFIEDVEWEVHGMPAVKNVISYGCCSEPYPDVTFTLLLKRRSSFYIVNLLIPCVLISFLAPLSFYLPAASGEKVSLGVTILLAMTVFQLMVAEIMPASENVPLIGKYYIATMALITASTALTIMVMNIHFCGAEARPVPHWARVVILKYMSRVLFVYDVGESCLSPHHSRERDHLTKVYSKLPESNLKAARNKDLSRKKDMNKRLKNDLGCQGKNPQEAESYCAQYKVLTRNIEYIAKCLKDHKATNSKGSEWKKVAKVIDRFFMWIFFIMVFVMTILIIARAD
Sequence of Neuronal acetylcholine receptor; alpha9/alpha10 (Q9GZZ6 whole entry): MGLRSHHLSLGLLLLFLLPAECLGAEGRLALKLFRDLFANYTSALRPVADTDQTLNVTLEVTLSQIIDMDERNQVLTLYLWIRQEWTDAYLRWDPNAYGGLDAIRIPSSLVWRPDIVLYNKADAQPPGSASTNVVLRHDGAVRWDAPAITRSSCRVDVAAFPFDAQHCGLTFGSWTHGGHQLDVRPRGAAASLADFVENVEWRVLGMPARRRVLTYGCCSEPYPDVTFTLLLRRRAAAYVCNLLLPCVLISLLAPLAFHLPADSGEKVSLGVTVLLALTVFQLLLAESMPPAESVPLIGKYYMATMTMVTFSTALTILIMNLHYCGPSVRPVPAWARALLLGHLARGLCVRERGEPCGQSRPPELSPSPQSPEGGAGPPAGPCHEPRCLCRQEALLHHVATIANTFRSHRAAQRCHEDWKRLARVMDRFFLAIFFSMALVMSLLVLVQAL
T2 sequence (Q9GZZ6 whole entry): as above
T4 sequence (Q9UGM1 whole entry, the tested form may be a part): as the sequence (Q9UGM1 whole entry) above
Sequence of Neuronal acetylcholine receptor; alpha3/beta2 (P17787 whole entry, the tested form may be a part): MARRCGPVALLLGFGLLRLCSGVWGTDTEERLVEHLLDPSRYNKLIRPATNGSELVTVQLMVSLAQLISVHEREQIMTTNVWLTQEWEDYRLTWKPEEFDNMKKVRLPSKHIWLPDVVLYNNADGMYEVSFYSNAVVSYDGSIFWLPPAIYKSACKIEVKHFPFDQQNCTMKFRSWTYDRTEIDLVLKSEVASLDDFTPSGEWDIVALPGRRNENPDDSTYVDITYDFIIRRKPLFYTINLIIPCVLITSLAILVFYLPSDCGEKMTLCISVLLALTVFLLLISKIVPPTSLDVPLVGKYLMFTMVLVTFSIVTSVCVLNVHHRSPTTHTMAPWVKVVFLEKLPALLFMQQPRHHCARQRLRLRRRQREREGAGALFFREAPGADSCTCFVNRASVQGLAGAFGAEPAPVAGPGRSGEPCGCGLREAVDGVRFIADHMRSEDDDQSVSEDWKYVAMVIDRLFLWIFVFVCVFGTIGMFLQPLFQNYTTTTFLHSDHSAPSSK
Sequence of Neuronal acetylcholine receptor; alpha3/beta2 (P32297 whole entry, the tested form may be a part): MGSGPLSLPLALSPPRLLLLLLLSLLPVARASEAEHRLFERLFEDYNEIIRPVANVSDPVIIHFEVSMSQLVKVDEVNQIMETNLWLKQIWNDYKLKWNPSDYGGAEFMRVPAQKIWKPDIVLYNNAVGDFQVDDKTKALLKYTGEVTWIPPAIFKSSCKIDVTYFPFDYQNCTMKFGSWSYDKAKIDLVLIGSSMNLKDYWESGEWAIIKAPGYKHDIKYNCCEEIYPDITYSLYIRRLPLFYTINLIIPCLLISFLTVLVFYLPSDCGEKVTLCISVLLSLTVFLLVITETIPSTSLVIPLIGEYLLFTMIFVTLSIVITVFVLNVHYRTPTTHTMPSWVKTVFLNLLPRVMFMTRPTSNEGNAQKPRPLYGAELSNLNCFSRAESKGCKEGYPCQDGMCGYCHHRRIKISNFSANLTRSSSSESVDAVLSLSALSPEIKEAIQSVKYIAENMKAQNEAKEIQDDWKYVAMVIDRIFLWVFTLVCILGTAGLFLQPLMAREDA

SMILES | IC50 [10] [nM] | IC50 [13] [nM] | Activity ([2]; filed as antagonist) [%] | Activity ([5]; filed as antagonist) [%] | other results
CC[C@H](C)[C@H](NC(=O)[C@H](CCC(=O)O)NC(=O)[C@@H]1CCCN1C(=O)[C@H](Cc1c[nH]cn1)NC(=O)[C@H](CC(=O)O)NC(=O)[C@@H](NC(=O)[C@H](CC(N)=O)NC(=O)[C@H](CS)NC(=O)[C@H](C)NC(=O)[C@@H]1CCCN1C(=O)[C@H](Cc1c[nH]cn1)NC(=O)[C@H](CO)NC(=O)[C@H](CS)NC(=O)[C@H](CS)NC(=O)CN)C(C)C)C(=O)N[C@@H](CS)C(=O)O | > 10000 | > 10000 |  |  | Ratio IC50 [1]: > 400; Activity [2]: 103%; IC50 [3]: 25.4 nM; Activity [4]: 74%; Activity [5]: 81%; Ratio IC50 [6]: > 400; IC50 [7]: > 10000 nM; Ratio IC50 [8]: > 400; Activity [9]: 91%; Ratio IC50 [11]: > 400; IC50 [12]: > 10000 nM
C[C@H](NC(=O)[C@H](CCCNC(=N)N)NC(=O)[C@H](CCCNC(=N)N)NC(=O)[C@H](Cc1c[nH]cn1)NC(=O)[C@H](CO)NC(=O)[C@H](CCCCN)NC(=O)[C@H](CS)NC(=O)[C@H](C)NC(=O)[C@@H]1CCCN1C(=O)[C@H](Cc1c[nH]cn1)NC(=O)[C@H](CO)NC(=O)[C@H](CS)NC(=O)[C@H](CS)NC(=O)CN)C(=O)N[C@@H](CCCNC(=N)N)C(=O)N[C@@H](CS)C(=O)O (H-GCCSHPACKSHRRARC-OH) | 1890 | 133 | 0.7 | 13 | 
C[C@H](NC(=O)[C@H](CCCNC(=N)N)NC(=O)[C@H](CCCNC(=N)N)NC(=O)[C@H](Cc1c[nH]cn1)NC(=O)[C@H](CO)NC(=O)[C@H](CS)NC(=O)[C@H](C)NC(=O)[C@@H]1CCCN1C(=O)[C@H](Cc1c[nH]cn1)NC(=O)[C@H](CO)NC(=O)[C@H](CS)NC(=O)[C@H](CS)NC(=O)CN)C(=O)N[C@@H](CCCNC(=N)N)C(=O)N[C@@H](CO)C(=O)N[C@@H](CS)C(=O)O (H-GCCSHPACSHRRARSC-OH) | 10100 | 1290 | 6 | 46 | 
C[C@H](NC(=O)[C@H](CCCNC(=N)N)NC(=O)[C@H](CCCNC(=N)N)NC(=O)[C@@H]1CCCN1C(=O)[C@H](CO)NC(=O)[C@H](CS)NC(=O)[C@H](C)NC(=O)[C@@H]1CCCN1C(=O)[C@H](Cc1c[nH]cn1)NC(=O)[C@H](CO)NC(=O)[C@H](CS)NC(=O)[C@H](CS)NC(=O)CN)C(=O)N[C@@H](CCCNC(=N)N)C(=O)N[C@@H](CO)C(=O)N[C@@H](CS)C(=O)O (H-GCCSHPACSPRRARSC-OH) | 2120 | 1120 | 10 | 16 | Activity [14]: 97%; Activity [15]: 99%
C[C@H](NC(=O)[C@H](CCCNC(=N)N)NC(=O)[C@H](CO)NC(=O)[C@@H]1CCCN1C(=O)[C@H](CO)NC(=O)[C@H](CS)NC(=O)[C@H](C)NC(=O)[C@@H]1CCCN1C(=O)[C@H](Cc1c[nH]cn1)NC(=O)[C@H](CO)NC(=O)[C@H](CS)NC(=O)[C@H](CS)NC(=O)CN)C(=O)N[C@@H](CO)C(=O)N[C@@H](CO)C(=O)N[C@@H](CS)C(=O)O (H-GCCSHPACSPSRASSC-OH) | > 10000 |  |  |  | 
C[C@H](NC(=O)[C@H](CCCNC(=N)N)NC(=O)[C@H](CCCNC(=N)N)NC(=O)[C@H](CCCNC(=N)N)NC(=O)[C@H](CO)NC(=O)[C@H](CS)NC(=O)[C@H](C)NC(=O)[C@@H]1CCCN1C(=O)[C@H](Cc1c[nH]cn1)NC(=O)[C@H](CO)NC(=O)[C@H](CS)NC(=O)[C@H](CS)NC(=O)CN)C(=O)N[C@@H](CCCNC(=N)N)C(=O)N[C@@H](CO)C(=O)N[C@@H](CS)C(=O)O (H-GCCSHPACSRRRARSC-OH) | 177 | 98.1 | 1 | 1.4 | Activity [16]: 21%; Activity [17]: 99%
C[C@H](NC(=O)[C@H](CCCNC(=N)N)NC(=O)[C@H](CO)NC(=O)[C@H](CCCNC(=N)N)NC(=O)[C@H](CO)NC(=O)[C@H](CS)NC(=O)[C@H](C)NC(=O)[C@@H]1CCCN1C(=O)[C@H](Cc1c[nH]cn1)NC(=O)[C@H](CO)NC(=O)[C@H](CS)NC(=O)[C@H](CS)NC(=O)CN)C(=O)N[C@@H](CO)C(=O)N[C@@H](CO)C(=O)N[C@@H](CS)C(=O)O (H-GCCSHPACSRSRASSC-OH) | 5400 | > 10000 |  |  | 
